# Experimental data taken from ChEMBL document CHEMBL4715860 (J Med Chem, 2020).
# Activity calls are given as the source filed them. No cut-off for these calls is given here.
# Legend:
# Mus musculus [1] = test: Protection against Tsc1-GFAP knockout induced mortality in Balb/c mouse assessed as increase in survival rate administered orally twice a day measured post last dose; assay type: functional, organism-based
# Procedure, shortened: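 Tsc1GFAPCKO mice (Tsc1 conditionally inactivated mainly in glia). Oral dosing from P21 at 10, 25, 50 mg/kg qd or 50 mg/kg bid, n = 7–10 per group. Controls were vehicle and a comparator at 10 mg/kg. Body weight tracked. Survival followed from P21 to death or censoring at P90, compared by log-rank test.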
# [2] = Intrinsic clearance in Sprague-Dawley rat hepatocytes assessed per million cells at 5 uM incubated for 3 hrs by LC-MS analysis; assay type: ADME, cell-based, Hepatocyte; conditions: read-out: CLH
# Procedure, shortened: (§1)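 Cryopreserved primary hepatocytes in suspension from CD-1 mouse, Sprague-Dawley rat, Beagle dog and human. Compound at 5 μM final (from 10 mM DMSO stock). Samples taken at 0, 15, 60, 90 and 180 min and quenched with ACN plus internal standard. Parent quantified by LC-MS. Hepatocyte-free medium incubations served as negative control; 7-ethoxycoumarin as positive control. Duplicate; CLint per 10^6 cells and t1/2.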
# Mus musculus [3] = test: Protection against Tsc1-GFAP knockout induced mortality in Balb/c mouse assessed as increase in survival rate at 50 mg/kg, po administered twice daily; assay type: functional, organism-based
# Procedure, shortened: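 Tsc1GFAPCKO mice (conditional Tsc1 inactivation mainly in glia) dosed orally starting at P21, at 10 mg/kg or 50 mg/kg bid (n = 10 and 7). Survival recorded to P90, with censoring at P90. Compared with vehicle and everolimus by log-rank test.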
# Mus musculus [4] = test: In vivo inhibition of mTORC2 in C57BL/6J mouse assessed as reduction in PKB/Akt phosphorylation at Ser473 in brain at 25 mg/kg, po measured after 0.5 to 2 hrs by Western blot analysis; assay type: functional, organism-based; conditions: time 0.5-2 hrs
# Procedure, shortened: (§2)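 Time course in female C57BL/6J mice after 25 mg/kg p.o.: cortex taken at set time points and western blotted for pS6 and pPKB. Signals quantified against α-tubulin as % of control cortex; n = 3 per time point and n = 9 controls. Brain compound level measured in the same mice.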
# [5] = AUC (0 to 8 hrs) in C57BL/6J mouse brain at 10 mg/kg, po administered as single dose by mass spectrometry based UHPLC analysis; assay type: ADME, organism-based; set-up: time < 8 hr, route oral, dose 10 mg/kg
# Procedure, shortened: (§3)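 Female C57BL/6J mice, one oral dose of 10 mg/kg in 20% Captisol; plasma and brain levels over time, n = 3 per time point (mean).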
# [6] = Clearance in C57BL/6J mouse plasma at 10 mg/kg, po administered once a day for 4 consecutive days by mass spectrometry based UHPLC analysis; assay type: ADME, organism-based; conditions: time 4 day
# Procedure, shortened: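 Female C57BL/6J mice given 10 mg/kg p.o. in 20% Captisol once daily for 4 consecutive days. Plasma and brain sampled after the final dose on day 4, n = 3 per time point.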
# [7] = Metabolic stability in CD1 mouse hepatocytes assessed as parent compound remaining at 5 uM incubated for 3 hrs by LC-MS analysis; assay type: ADME, cell-based, Hepatocyte; conditions: read-out: Stabilty
# Procedure, shortened: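 Cryopreserved primary hepatocytes in suspension (CD-1 mouse, Sprague-Dawley rat, Beagle dog, human). Compound diluted from 10 mM DMSO stock to 5 μM final. Sampled at 0, 15, 60, 90 and 180 min, protein precipitated with ACN plus internal standard, supernatant analysed by LC−MS. Run in duplicate. 7-ethoxycoumarin as positive control. Hepatocyte-free medium incubations as negative control.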
# Mus musculus [8] = test: In vivo inhibition of PI3Kalpha C57BL/6J mouse assessed as increase in plasma insulin concentration at 25 mg/kg, po measured after 8 hrs by ELISA; assay type: functional, organism-based
# Procedure, shortened: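 Female C57BL/6J mice given one oral dose (25 mg/kg); plasma insulin and glucose monitored over time, mean ± SEM.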
# [9] = Cmax in C57BL/6J mouse plasma at 25 mg/kg, po administered as single dose by mass spectrometry based UHPLC analysis; assay type: ADME, organism-based; set-up: route oral, dose 25 mg/kg
# Procedure, shortened: (§4)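 One oral dose of 25 mg/kg to female C57BL/6J mice. Plasma and brain concentrations followed over time, n = 3 per time point (mean).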
# [10] = Cmax in C57BL/6J mouse brain at 25 mg/kg, po administered as single dose by mass spectrometry based UHPLC analysis; assay type: ADME, organism-based; set-up: route oral, dose 25 mg/kg; procedure, shortened: as §4
# Rattus norvegicus = test: In vivo inhibition of PI3Kalpha Sprague-Dawley rat assessed as increase in plasma glucose concentration at 5 mg/kg, po measured after 8 hrs by glucoseoxidase-peroxide coupled colorimetric assay; assay type: functional, organism-based
# Procedure, shortened: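 Male Sprague Dawley rats dosed orally at 5 mg/kg; plasma insulin and glucose followed over time against vehicle, n = 3, mean ± SEM.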
# [11] = AUC (0 to 8 hrs) in male Sprague-Dawley rat brain at 5 mg/kg, po; assay type: ADME, organism-based; set-up: time < 8 hr, route oral, dose 5 mg/kg; conditions: in vivo
# Procedure, shortened: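 Male Sprague Dawley rats, single oral dose of 5 mg/kg. Plasma and brain concentrations measured over 8 h, n = 3, mean ± SEM; AUC0−8 computed from the time course.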
# [12] = Tmax in C57BL/6J mouse plasma at 10 mg/kg, po administered once a day for 4 consecutive days by mass spectrometry based UHPLC analysis; assay type: ADME, organism-based; conditions: time 4 day
# Procedure, shortened: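 Female C57BL/6J mice dosed orally at 10 mg/kg in 20% Captisol, either once or once daily for 4 days with sampling after the last dose on day 4. Plasma and brain concentrations followed over time. Tmax taken from at least 3 time points.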
# Mus musculus [13] = test: In vivo inhibition of mTORC2 in C57BL/6J mouse assessed as reduction in PKB/Akt phosphorylation at Ser473 in brain at 25 mg/kg, po measured after 8 hrs by Western blot analysis; assay type: functional, organism-based; procedure, shortened: as §2
# [14] = Metabolic stability in Beagle dog hepatocytes assessed as half-life at 5 uM incubated for 3 hrs by LC-MS analysis; assay type: ADME, cell-based, Canis lupus familiaris, Hepatocyte; procedure, shortened: as §1
# [15] = Cmax in C57BL/6J mouse brain at 10 mg/kg, po administered as single dose by mass spectrometry based UHPLC analysis; assay type: ADME, organism-based; set-up: route oral, dose 10 mg/kg; procedure, shortened: as §3
# [16] = AUC (0 to 8 hrs) in C57BL/6J mouse plasma at 10 mg/kg, po administered as single dose by mass spectrometry based UHPLC analysis; assay type: ADME, organism-based; set-up: time < 8 hr, route oral, dose 10 mg/kg; procedure, shortened: as §3
# Mus musculus [17] = test: In vivo inhibition of mTORC1 signalling in C57BL/6J mouse brain assessed as reduction in RPS6 phosphorylation at S235/236 residue at 25 mg/kg, po incubated for 30 mins by Western blot analysis; assay type: functional, organism-based
# Procedure, shortened: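 Female C57BL/6J mice dosed at 25 mg/kg p.o.; cortex collected 30 min later and lysed. Equal protein run on SDS-PAGE and western blotted for pS6(Ser235/236), pPKB(Ser473) and α-tubulin, detected by HRP secondary antibodies and ECL. Signal expressed as % of control cortex, n = 3, mean ± SEM, unpaired t-test.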
# [18] = AUC (0 to 8 hrs) in C57BL/6J mouse brain at 25 mg/kg, po administered as single dose by mass spectrometry based UHPLC analysis; assay type: ADME, organism-based; set-up: time < 8 hr, route oral, dose 25 mg/kg; procedure, shortened: as §4
# [19] = Tmax in C57BL/6J mouse brain at 25 mg/kg, po administered as single dose by mass spectrometry based UHPLC analysis; assay type: ADME, organism-based
# Procedure, shortened: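 Female C57BL/6J mice given a single oral dose of 25 mg/kg. Plasma and brain levels followed over time (n = 3 per time point, mean). Tmax is the time of maximal concentration.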
# [20] = Toxicity in Tsc1-GFAP knockout Balb/c mouse assessed as change in body weight at 10 to 50 mg/kg, po administered as single dose; assay type: organism-based; conditions: in vivo, dose 10-50 mg/kg
smiles,measurement,setting,value
C[C@@H]1COCCN1c1nc(-c2cnc(N)cc2C(F)F)nc(N2[C@H](C)COC[C@@H]2C)n1,Activity,Mus musculus [1],Dose-dependent effect
same,hepatocyte CLint at 5 µM,[2],5.3 µL/min/1e6 cells
same,Activity,Mus musculus [3],Active
same,inhibition,Mus musculus [4],Active
same,AUC(0-t) at 8 h,[5],4650 ng·h/mL
same,CL/F,[6],64.9 mL/min/kg
same,"remaining at 3 h, 5 µM",[7],48.4%
same,inhibition,Mus musculus [8],inactive
same,Cmax,[9],1830 ng/mL
same,Cmax,[10],3340 ng/mL
same,inhibition,Rattus norvegicus,inactive
same,AUC,[11],3689 ng·h/g
same,Tmax,[12],30 min
same,inhibition,Mus musculus [13],inactive
same,half-life at 5 µM,[14],490 min
same,Cmax,[15],1420 ng/mL
same,AUC(0-t) at 8 h,[16],2940 ng·h/mL
same,inhibition,Mus musculus [17],Active
same,AUC(0-t) at 8 h,[18],17100 ng·h/mL
same,Tmax,[19],30 min
same,Activity,[20],Non-Toxic
